Data reported in ChEMBL document CHEMBL4038333, “Nonacidic Farnesoid X Receptor Modulators” (J Med Chem, 2017).
Calls of active or inactive are those of the source. The calls are words filed in the database; no cut-off is given here.

Experiments:
Format in all cases: cell-based
[1] = molecular target: T1, Bile acid receptor (Homo sapiens) (UniProt Q96RI1); assay: Transactivation of human FXR expressed in human HeLa cells co-expressing BSEP at 3 uM after 24 hrs by dual-glo luciferase reporter gene assay relative to GW4064
T1 sequence (whole entry): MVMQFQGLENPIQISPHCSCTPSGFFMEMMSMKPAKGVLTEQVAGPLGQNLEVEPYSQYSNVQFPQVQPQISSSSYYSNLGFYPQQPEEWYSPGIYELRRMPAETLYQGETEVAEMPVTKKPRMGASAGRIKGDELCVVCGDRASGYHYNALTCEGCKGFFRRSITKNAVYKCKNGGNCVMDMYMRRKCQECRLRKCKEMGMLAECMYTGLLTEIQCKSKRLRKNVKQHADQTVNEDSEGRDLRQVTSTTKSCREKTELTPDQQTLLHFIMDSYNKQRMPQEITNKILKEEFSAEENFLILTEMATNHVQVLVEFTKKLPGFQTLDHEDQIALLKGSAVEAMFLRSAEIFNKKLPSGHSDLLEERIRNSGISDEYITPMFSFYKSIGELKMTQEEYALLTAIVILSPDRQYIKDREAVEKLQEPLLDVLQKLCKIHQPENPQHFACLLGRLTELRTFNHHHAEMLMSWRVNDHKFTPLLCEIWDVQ
How it was run: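 Full-length FXR reporter gene assay with constitutively expressed hFXR and hRXR, plus renilla luciferase for normalization and toxicity control. Maximum relative activation is expressed against the reference agonist at 3 µM, set as 100%.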

[2] = molecular target: Nuclear receptor subfamily 1 group I member 2 (Homo sapiens, UniProt O75469); assay: Transactivation of GAL4-tagged human PXR isoform 1 ligand binding domain (138 to 434 residues) expressed in HEK293T cells at 1 uM after 12 to 14 hrs by dual-glo luciferase reporter gene assay; conditions: hek-293t
Chain of Nuclear receptor subfamily 1 group I member 2 (O75469 whole entry, the tested form may be a part, canonical isoform): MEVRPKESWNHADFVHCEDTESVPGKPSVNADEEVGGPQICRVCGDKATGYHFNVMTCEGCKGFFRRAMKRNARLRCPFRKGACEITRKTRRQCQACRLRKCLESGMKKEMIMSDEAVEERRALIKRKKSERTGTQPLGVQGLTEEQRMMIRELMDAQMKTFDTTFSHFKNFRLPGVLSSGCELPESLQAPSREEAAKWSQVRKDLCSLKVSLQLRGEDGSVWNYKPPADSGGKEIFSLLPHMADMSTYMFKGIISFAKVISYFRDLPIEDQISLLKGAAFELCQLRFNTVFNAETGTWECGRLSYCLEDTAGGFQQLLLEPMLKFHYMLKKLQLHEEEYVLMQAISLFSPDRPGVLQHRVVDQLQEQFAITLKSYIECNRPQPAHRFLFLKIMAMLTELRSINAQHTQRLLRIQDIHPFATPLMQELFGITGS
How it was run: (§1)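 Run as a selectivity screen against each listed receptor (14 nuclear receptors plus TGR5), in both agonist and antagonist modes. Test concentration was 1 µM, with n = 3.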

[3] = molecular target: Vitamin D3 receptor (Homo sapiens) (UniProt P11473); assay: Transactivation of GAL4-tagged human VDR isoform 1 ligand binding domain (119 to 427 residues) expressed in HEK293T cells at 1 uM after 12 to 14 hrs by dual-glo luciferase reporter gene assay; conditions: HEK-293T; how it was run: as §1
Chain of Vitamin D3 receptor (Homo sapiens) (P11473 whole entry, the tested form may be a part, canonical isoform): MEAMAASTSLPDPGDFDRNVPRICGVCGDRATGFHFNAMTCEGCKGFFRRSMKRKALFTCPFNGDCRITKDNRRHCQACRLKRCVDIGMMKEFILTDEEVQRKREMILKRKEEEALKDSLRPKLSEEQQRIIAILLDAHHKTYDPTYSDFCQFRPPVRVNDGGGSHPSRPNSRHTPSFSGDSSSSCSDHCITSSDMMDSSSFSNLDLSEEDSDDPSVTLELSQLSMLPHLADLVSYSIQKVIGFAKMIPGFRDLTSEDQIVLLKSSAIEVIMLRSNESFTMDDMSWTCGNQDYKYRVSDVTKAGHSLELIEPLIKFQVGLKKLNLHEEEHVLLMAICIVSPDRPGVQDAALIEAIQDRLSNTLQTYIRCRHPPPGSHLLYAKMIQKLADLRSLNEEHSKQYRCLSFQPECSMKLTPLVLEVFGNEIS

[4] = molecular target: Retinoic acid receptor alpha (Homo sapiens) (UniProt P10276); assay: Transactivation of GAL4-tagged human RARalpha1 ligand binding domain (177 to 462 residues) expressed in HEK293T cells at 1 uM after 12 to 14 hrs by dual-glo luciferase reporter gene assay; conditions: HEK-293T; how it was run: as §1
Chain of Retinoic acid receptor alpha (Homo sapiens) (P10276 whole entry, the tested form may be a part, canonical isoform): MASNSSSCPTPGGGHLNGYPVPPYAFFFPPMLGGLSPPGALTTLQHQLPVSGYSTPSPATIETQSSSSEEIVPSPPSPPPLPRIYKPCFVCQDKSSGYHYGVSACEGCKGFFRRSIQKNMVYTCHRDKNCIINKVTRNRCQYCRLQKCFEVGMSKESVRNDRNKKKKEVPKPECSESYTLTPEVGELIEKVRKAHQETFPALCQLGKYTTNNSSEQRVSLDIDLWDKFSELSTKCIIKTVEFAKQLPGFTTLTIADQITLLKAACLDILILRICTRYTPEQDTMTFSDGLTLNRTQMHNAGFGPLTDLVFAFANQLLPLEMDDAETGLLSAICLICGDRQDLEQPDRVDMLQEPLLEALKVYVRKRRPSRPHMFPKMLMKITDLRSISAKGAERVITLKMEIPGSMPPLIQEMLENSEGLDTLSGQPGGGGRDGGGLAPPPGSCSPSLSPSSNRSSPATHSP

[5] = molecular target: Retinoic acid receptor RXR-beta (Homo sapiens) (UniProt P28702); assay: Transactivation of GAL4-tagged human RXRbeta isoform 1 ligand binding domain (294 to 533 residues) expressed in HEK293T cells at 1 uM after 12 to 14 hrs by dual-glo luciferase reporter gene assay; conditions: HEK-293T; how it was run: as §1
Chain of Retinoic acid receptor RXR-beta (Homo sapiens) (P28702 whole entry, the tested form may be a part, canonical isoform): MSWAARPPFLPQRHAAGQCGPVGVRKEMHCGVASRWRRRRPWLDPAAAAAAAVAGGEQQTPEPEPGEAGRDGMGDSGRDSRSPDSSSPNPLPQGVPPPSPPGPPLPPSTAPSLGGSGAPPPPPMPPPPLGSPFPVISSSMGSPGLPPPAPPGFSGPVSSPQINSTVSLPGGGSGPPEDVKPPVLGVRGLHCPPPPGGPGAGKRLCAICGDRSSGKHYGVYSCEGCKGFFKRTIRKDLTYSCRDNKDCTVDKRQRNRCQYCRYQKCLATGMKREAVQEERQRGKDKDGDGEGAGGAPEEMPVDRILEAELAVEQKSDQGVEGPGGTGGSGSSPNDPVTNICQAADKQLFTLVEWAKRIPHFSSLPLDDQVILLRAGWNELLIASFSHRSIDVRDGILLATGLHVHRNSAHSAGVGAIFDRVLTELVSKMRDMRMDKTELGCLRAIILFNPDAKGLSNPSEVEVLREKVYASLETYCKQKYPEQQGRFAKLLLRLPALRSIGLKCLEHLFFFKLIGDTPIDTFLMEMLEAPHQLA

[6] = molecular target: Retinoic acid receptor RXR-alpha (Homo sapiens) (UniProt P19793); assay: Transactivation of GAL4-tagged human RXRalpha ligand binding domain (225 to 462 residues) expressed in HEK293T cells at 1 uM after 12 to 14 hrs by dual-glo luciferase reporter gene assay; conditions: HEK-293T; how it was run: as §1
Chain of Retinoic acid receptor RXR-alpha (Homo sapiens) (P19793 whole entry, the tested form may be a part): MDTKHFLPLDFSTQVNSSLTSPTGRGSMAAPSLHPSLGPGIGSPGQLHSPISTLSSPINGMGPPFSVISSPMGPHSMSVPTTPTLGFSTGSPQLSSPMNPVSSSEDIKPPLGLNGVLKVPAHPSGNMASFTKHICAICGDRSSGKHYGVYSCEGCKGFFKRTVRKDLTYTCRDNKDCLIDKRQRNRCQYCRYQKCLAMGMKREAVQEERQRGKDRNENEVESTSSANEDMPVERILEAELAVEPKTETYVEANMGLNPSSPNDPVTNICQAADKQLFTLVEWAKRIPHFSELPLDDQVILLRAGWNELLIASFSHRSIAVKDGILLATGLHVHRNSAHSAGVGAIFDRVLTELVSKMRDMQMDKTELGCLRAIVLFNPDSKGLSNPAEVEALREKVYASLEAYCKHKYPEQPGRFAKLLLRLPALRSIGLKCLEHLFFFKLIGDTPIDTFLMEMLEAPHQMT

[7] = molecular target: Oxysterols receptor LXR-alpha (Homo sapiens) (UniProt Q13133); assay: Transactivation of GAL4-tagged human LXRalpha ligand binding domain expressed in HEK293T cells at 1 uM after 12 to 14 hrs by dual-glo luciferase reporter gene assay; conditions: HEK-293T; how it was run: as §1
Chain of Oxysterols receptor LXR-alpha (Homo sapiens) (Q13133 whole entry, the tested form may be a part): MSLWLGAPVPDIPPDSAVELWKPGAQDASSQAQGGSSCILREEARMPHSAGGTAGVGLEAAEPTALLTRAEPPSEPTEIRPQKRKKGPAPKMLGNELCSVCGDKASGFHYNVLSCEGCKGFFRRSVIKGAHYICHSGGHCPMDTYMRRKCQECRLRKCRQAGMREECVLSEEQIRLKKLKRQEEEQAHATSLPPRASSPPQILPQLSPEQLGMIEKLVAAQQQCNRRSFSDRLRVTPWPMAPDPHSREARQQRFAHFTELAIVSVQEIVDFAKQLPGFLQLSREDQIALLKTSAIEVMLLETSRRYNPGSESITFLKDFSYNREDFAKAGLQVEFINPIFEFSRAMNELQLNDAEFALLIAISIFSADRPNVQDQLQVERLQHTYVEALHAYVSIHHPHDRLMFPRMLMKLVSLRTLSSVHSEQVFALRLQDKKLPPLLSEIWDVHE

[8] = molecular target: Peroxisome proliferator-activated receptor delta (Homo sapiens) (UniProt Q03181); assay: Transactivation of GAL4-tagged human PPARdelta ligand binding domain expressed in HEK293T cells at 1 uM after 12 to 14 hrs by dual-glo luciferase reporter gene assay; conditions: HEK-293T; how it was run: as §1
Chain of Peroxisome proliferator-activated receptor delta (Homo sapiens) (Q03181 whole entry, the tested form may be a part): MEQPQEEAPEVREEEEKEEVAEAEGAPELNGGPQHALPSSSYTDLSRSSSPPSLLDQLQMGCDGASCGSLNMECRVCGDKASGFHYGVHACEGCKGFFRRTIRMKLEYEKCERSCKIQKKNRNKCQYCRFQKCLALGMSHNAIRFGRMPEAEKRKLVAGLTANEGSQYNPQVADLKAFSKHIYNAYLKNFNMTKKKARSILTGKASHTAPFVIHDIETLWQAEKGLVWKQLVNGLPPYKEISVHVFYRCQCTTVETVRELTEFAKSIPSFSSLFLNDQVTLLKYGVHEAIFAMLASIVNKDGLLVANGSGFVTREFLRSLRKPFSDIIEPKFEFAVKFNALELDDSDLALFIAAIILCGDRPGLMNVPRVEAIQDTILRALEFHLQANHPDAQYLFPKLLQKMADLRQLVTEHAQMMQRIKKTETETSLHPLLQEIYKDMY

[9] = molecular target: Peroxisome proliferator-activated receptor alpha (Homo sapiens) (UniProt Q07869); assay: Transactivation of GAL4-tagged human PPARalpha ligand binding domain expressed in HEK293T cells at 1 uM after 12 to 14 hrs by dual-glo luciferase reporter gene assay; conditions: HEK-293T; how it was run: as §1
Chain of Peroxisome proliferator-activated receptor alpha (Homo sapiens) (Q07869 whole entry, the tested form may be a part, canonical isoform): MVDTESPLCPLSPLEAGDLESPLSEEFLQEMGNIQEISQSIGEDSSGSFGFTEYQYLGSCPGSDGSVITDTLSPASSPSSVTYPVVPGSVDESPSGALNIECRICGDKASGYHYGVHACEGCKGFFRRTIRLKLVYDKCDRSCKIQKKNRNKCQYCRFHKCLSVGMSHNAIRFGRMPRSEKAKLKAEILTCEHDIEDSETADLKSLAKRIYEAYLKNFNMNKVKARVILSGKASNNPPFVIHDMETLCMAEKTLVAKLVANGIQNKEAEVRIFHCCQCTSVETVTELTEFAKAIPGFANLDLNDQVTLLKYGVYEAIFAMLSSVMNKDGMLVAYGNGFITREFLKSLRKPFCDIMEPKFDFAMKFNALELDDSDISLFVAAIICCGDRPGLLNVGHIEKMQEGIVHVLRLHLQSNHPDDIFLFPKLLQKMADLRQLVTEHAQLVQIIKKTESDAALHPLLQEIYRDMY

[10] = molecular target: G-protein coupled bile acid receptor 1 (Homo sapiens) (UniProt Q8TDU6); assay: Antagonist activity at TGR5 (unknown origin) expressed in HEK293T cells at 1 uM after 12 to 14 hrs by dual-glo luciferase reporter gene assay; how it was run: as §1
Chain of G-protein coupled bile acid receptor 1 (Homo sapiens) (Q8TDU6 whole entry, the tested form may be a part, canonical isoform): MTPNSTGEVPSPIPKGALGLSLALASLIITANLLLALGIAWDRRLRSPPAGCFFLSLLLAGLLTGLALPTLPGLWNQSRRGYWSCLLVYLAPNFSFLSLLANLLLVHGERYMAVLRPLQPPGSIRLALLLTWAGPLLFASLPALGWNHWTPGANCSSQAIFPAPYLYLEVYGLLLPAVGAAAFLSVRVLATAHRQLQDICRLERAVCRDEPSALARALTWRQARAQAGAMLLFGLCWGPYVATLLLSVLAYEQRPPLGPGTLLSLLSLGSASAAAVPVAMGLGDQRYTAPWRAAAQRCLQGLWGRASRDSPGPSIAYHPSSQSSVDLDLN

[11] = molecular target: Nuclear receptor subfamily 1 group I member 3 (Homo sapiens, UniProt Q14994); assay: Antagonist activity at GAL4-tagged human CAR isoform 6 ligand binding domain (48 to 324 residues) expressed in HEK293T cells at 1 uM after 12 to 14 hrs by dual-glo luciferase reporter gene assay; conditions: hek-293t; how it was run: as §1
Chain of Nuclear receptor subfamily 1 group I member 3 (Q14994 whole entry, the tested form may be a part, canonical isoform): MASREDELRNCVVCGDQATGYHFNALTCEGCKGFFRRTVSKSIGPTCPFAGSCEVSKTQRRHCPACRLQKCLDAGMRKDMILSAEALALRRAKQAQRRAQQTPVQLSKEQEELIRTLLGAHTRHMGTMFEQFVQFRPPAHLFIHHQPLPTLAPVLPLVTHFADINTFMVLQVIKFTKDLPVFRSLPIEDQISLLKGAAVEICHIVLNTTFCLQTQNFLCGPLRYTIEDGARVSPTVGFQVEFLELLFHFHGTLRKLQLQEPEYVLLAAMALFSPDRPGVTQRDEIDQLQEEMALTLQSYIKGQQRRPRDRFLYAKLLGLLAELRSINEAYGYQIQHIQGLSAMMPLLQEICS

[12] = molecular target: Retinoic acid receptor beta (Homo sapiens) (UniProt P10826); assay: Antagonist activity at GAL4-tagged human RARbeta1 ligand binding domain (177 to 455 residues) expressed in HEK293T cells at 1 uM after 12 to 14 hrs by dual-glo luciferase reporter gene assay; conditions: HEK-293T; how it was run: as §1
Chain of Retinoic acid receptor beta (Homo sapiens) (P10826 whole entry, the tested form may be a part): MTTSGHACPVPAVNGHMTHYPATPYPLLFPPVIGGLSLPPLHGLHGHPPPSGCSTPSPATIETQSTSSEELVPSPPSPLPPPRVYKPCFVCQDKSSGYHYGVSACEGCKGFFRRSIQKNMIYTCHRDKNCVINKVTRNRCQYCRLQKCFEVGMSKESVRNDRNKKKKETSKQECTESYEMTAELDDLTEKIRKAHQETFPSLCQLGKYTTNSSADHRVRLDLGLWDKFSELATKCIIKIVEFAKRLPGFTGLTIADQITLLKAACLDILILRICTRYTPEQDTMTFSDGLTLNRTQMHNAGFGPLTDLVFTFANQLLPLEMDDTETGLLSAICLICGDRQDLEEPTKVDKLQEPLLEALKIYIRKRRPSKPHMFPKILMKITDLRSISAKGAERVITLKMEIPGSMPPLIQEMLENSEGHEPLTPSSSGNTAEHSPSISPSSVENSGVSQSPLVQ

[13] = molecular target: Retinoic acid receptor alpha (Homo sapiens) (UniProt P10276); assay: Antagonist activity at GAL4-tagged human RARalpha1 ligand binding domain (177 to 462 residues) expressed in HEK293T cells at 1 uM after 12 to 14 hrs by dual-glo luciferase reporter gene assay; conditions: HEK-293T; how it was run: as §1
[14] = molecular target: Oxysterols receptor LXR-alpha (Homo sapiens) (UniProt Q13133); assay: Antagonist activity at GAL4-tagged human LXRalpha ligand binding domain expressed in HEK293T cells at 1 uM after 12 to 14 hrs by dual-glo luciferase reporter gene assay; conditions: HEK-293T; how it was run: as §1
[15] = molecular target: Peroxisome proliferator-activated receptor alpha (Homo sapiens) (UniProt Q07869); assay: Antagonist activity at GAL4-tagged human PPARalpha ligand binding domain expressed in HEK293T cells at 1 uM after 12 to 14 hrs by dual-glo luciferase reporter gene assay; conditions: HEK-293T; how it was run: as §1
[16] = test system: HeLa; assay: Selectivity ratio for human FXR expressed in human HeLa cells co-expressing BSEP over GAL4-tagged human CAR isoform 6 ligand binding domain (48 to 324 residues) expressed in HEK293T cells
[17] = test system: HeLa; assay: Selectivity ratio for human FXR expressed in human HeLa cells co-expressing BSEP over GAL4-tagged human PXR isoform 1 ligand binding domain (138 to 434 residues) expressed in HEK293T cells
[18] = test system: HeLa; assay: Selectivity ratio for human FXR expressed in human HeLa cells co-expressing BSEP over GAL4-tagged human RARgamma isoform 1 ligand binding domain (179 to 454 residues) expressed in HEK293T cells
[19] = test system: HeLa; assay: Selectivity ratio for human FXR expressed in human HeLa cells co-expressing BSEP over GAL4-tagged human LXRbeta ligand binding domain expressed in HEK293T cells
[20] = test system: HeLa; assay: Selectivity ratio for human FXR expressed in human HeLa cells co-expressing BSEP over GAL4-tagged human PPARdelta ligand binding domain expressed in HEK293T cells
[21] = test system: HeLa; assay: Selectivity ratio for human FXR expressed in human HeLa cells co-expressing BSEP over GAL4-tagged human PPARgamma ligand binding domain expressed in HEK293T cells
[22] = molecular target: T1, Bile acid receptor (Homo sapiens); assay: Modulation of FXR in human HepG2 cells assessed as suppression of CYP7A1 mRNA expression at 10 nM by qRT-PCR analysis
How it was run: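 HepG2 hepatocarcinoma cells were incubated with the compound at 10 nM. FXR target-gene mRNA was quantified by qRT-PCR (n = 3), with significance at p < 0.05, 0.01 and 0.001.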

- Activity [2]: Not Active
- Activity [3]: inactive
- Activity [4]: inactive
- Activity [5]: inactive
- Activity [6]: inactive
- Activity [7]: inactive
- Activity [8]: inactive
- Activity [9]: inactive
- inhibition [10]: inactive
- inhibition (INH) [11]: Not Active
- inhibition [12]: inactive
- inhibition [13]: inactive
- inhibition [14]: inactive
- inhibition [15]: inactive
- Activity [22]: Active
SMILES: COc1ccc(CNc2c(-c3cc(Cl)ccn3)nc3ccc(Cl)cn23)cc1
- max activation [1]: 23%
- Selectivity ratio [16]: 3000
- Selectivity ratio [17]: 3000
- Selectivity ratio [18]: 3000
- Selectivity ratio [19]: 3000
- Selectivity ratio [20]: 3000
- Selectivity ratio [21]: 3000
